# Experiments:
# Escherichia coli [1] = assay: Antimicrobial activity against Escherichia coli DH10B harboring beta-lactamase KPC-2 T237S mutant by agar dilution method; type: functional; settings: K-12 DH10B
# Method in brief: (§1)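 LB agar dilution MICs followed CLSI criteria, with inocula applied by Steers replicator. […] Piperacillin-tazobactam was tested at an 8:1 ratio. Wild-type and mutant blaKPC-2 were carried on pBC SK(+), or wild type on pBR322-catI, in E. coli DH10B.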
# Klebsiella pneumoniae [2] = assay: Activity of Klebsiella pneumoniae 1534 beta-lactamase KPC-2 T237A mutant by spectrophotometric analysis
# Method in brief: (§2)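 Purified KPC-2 variant enzymes (periplasmic lysate from E. coli, preparative isoelectric focusing). Hydrolysis followed by diode-array spectrophotometry in 10 mM PBS, pH 7.4, room temperature. Enzyme at 10 nM with substrate in molar excess for pseudo-first-order conditions. Vmax and Km came from a nonlinear least-squares Michaelis-Menten fit.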
# Escherichia coli [3] = assay: Antimicrobial activity against Escherichia coli DH10B harboring beta-lactamase KPC-2 T237D mutant by agar dilution method; type: functional; settings: K-12 DH10B; method in brief: as §1
# Klebsiella pneumoniae [4] = assay: Activity of Klebsiella pneumoniae 1534 beta-lactamase KPC-2 T237S mutant by spectrophotometric analysis; method in brief: as §2
# Escherichia coli [5] = assay: Antimicrobial activity against Escherichia coli DH10B harboring beta-lactamase KPC-2 T237W mutant by agar dilution method; type: functional; settings: K-12 DH10B; method in brief: as §1
# Escherichia coli [6] = assay: Antimicrobial activity against Escherichia coli DH10B harboring plasmid pBC SK(+) carrying wild type beta-lactamase KPC-2 by agar dilution method; type: functional; settings: K-12 DH10B; method in brief: as §1
# Klebsiella pneumoniae [7] = assay: Ratio of Kcat/Km for Klebsiella pneumoniae 1534 beta-lactamase KPC-2 T237S mutant by spectrophotometric analysis; method in brief: as §2
# Escherichia coli [8] = assay: Antimicrobial activity against Escherichia coli DH10B harboring plasmid pBR322-catI carrying beta-lactamase KPC-2 by agar dilution method; type: functional; settings: K-12 DH10B; method in brief: as §1
# Klebsiella pneumoniae [9] = assay: Ratio of Kcat/Km for Klebsiella pneumoniae 1534 beta-lactamase KPC-2 T237A mutant by spectrophotometric analysis; method in brief: as §2
# Klebsiella pneumoniae [10] = assay: Selectivity index, Ratio of Kcat/Km for Klebsiella pneumoniae 1534 beta-lactamase KPC-2 T237S mutant to ratio of Kcat/Km for Klebsiella pneumoniae 1534 beta-lactamase KPC-2 by spectrophotometric analysis
# Method in brief: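 Kinetics used purified enzymes in 10 mM PBS, pH 7.4, room temperature, with 10 nM enzyme and substrate in excess. Km and Vmax came from a Michaelis-Menten fit. kcat/Km of the variant was compared with wild type as ΔΔG = −RT ln of the kcat/Km ratio.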
# Klebsiella pneumoniae [11] = assay: Antimicrobial activity against Klebsiella pneumoniae 1534 expressing beta-lactamase KPC-2 by agar dilution method; type: functional
# Method in brief: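 MICs were determined by LB agar dilution following CLSI criteria, with a Steers replicator. […] Piperacillin-tazobactam was kept at an 8:1 ratio.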
# Escherichia coli [12] = assay: Antimicrobial activity against Escherichia coli DH10B by agar dilution method; type: functional; settings: K-12 DH10B; method in brief: as §1
# Escherichia coli [13] = assay: Antimicrobial activity against Escherichia coli DH10B harboring beta-lactamase KPC-2 T237K mutant by agar dilution method; type: functional; settings: K-12 DH10B; method in brief: as §1
# Escherichia coli [14] = assay: Antimicrobial activity against Escherichia coli DH10B harboring beta-lactamase KPC-2 T237G mutant by agar dilution method; type: functional; settings: K-12 DH10B; method in brief: as §1
# Escherichia coli [15] = assay: Antimicrobial activity against Escherichia coli DH10B harboring beta-lactamase KPC-2 T237C mutant by agar dilution method; type: functional; settings: K-12 DH10B; method in brief: as §1
# Escherichia coli [16] = assay: Antimicrobial activity against Escherichia coli DH10B harboring beta-lactamase KPC-2 T237P mutant by agar dilution method; type: functional; settings: K-12 DH10B; method in brief: as §1
# Escherichia coli [17] = assay: Antimicrobial activity against Escherichia coli DH10B harboring beta-lactamase KPC-2 T237Y mutant by agar dilution method; type: functional; settings: K-12 DH10B; method in brief: as §1
# Escherichia coli [18] = assay: Antimicrobial activity against Escherichia coli DH10B harboring beta-lactamase KPC-2 T237R mutant by agar dilution method; type: functional; settings: K-12 DH10B; method in brief: as §1
# Escherichia coli [19] = assay: Antimicrobial activity against Escherichia coli DH10B harboring beta-lactamase KPC-2 T237V mutant by agar dilution method; type: functional; settings: K-12 DH10B; method in brief: as §1
# Escherichia coli [20] = assay: Antimicrobial activity against Escherichia coli DH10B harboring beta-lactamase KPC-2 T237M mutant by agar dilution method; type: functional; settings: K-12 DH10B; method in brief: as §1
# Escherichia coli [21] = assay: Antimicrobial activity against Escherichia coli DH10B harboring beta-lactamase KPC-2 T237L mutant by agar dilution method; type: functional; settings: K-12 DH10B; method in brief: as §1
# Escherichia coli [22] = assay: Antimicrobial activity against Escherichia coli DH10B harboring beta-lactamase KPC-2 T237H mutant by agar dilution method; type: functional; settings: K-12 DH10B; method in brief: as §1
# Escherichia coli [23] = assay: Antimicrobial activity against Escherichia coli DH10B harboring beta-lactamase KPC-2 T237E mutant by agar dilution method; type: functional; settings: K-12 DH10B; method in brief: as §1
# Escherichia coli [24] = assay: Antimicrobial activity against Escherichia coli DH10B harboring beta-lactamase KPC-2 T237A mutant by agar dilution method; type: functional; settings: K-12 DH10B; method in brief: as §1
# Escherichia coli [25] = assay: Antimicrobial activity against Escherichia coli DH10B harboring beta-lactamase KPC-2 T237F mutant by agar dilution method; type: functional; settings: K-12 DH10B; method in brief: as §1
# Escherichia coli [26] = assay: Antimicrobial activity against Escherichia coli DH10B harboring beta-lactamase KPC-2 T237N mutant by agar dilution method; type: functional; settings: K-12 DH10B; method in brief: as §1
# Escherichia coli [27] = assay: Antimicrobial activity against Escherichia coli DH10B harboring plasmid […] by agar dilution method; type: functional; settings: K-12 DH10B; method in brief: as §1
# Escherichia coli [28] = assay: Antimicrobial activity against Escherichia coli DH10B harboring beta-lactamase KPC-2 T237I mutant by agar dilution method; type: functional; settings: K-12 DH10B; method in brief: as §1
# Escherichia coli [29] = assay: Antimicrobial activity against Escherichia coli DH10B harboring beta-lactamase KPC-2 T237Q mutant by agar dilution method; type: functional; settings: K-12 DH10B; method in brief: as §1
# [30] = Inhibition of Klebsiella pneumoniae 1534 beta-lactamase KPC-2 T237S mutant by competitive assay
# Method in brief: (§3)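 Direct competition assay at steady state with purified enzyme at 10 nM. Inhibitor was varied from 5 μM to 5 mM, with nitrocefin 100 μM final as reporter substrate. 1/v0 was plotted against [I], and Ki(observed) was taken as y-intercept divided by slope. This was corrected by 1 + [S]/Km(nitrocefin).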
# Klebsiella pneumoniae [31] = assay: Ratio of Ki for Klebsiella pneumoniae 1534 beta-lactamase KPC-2 T237S mutant to Ki for Klebsiella pneumoniae wild type beta-lactamase KPC-2 by competitive assay; method in brief: as §3
# Klebsiella pneumoniae [32] = assay: Ratio of Ki for Klebsiella pneumoniae 1534 beta-lactamase KPC-2 T237A mutant to Ki for wild type Klebsiella pneumoniae beta-lactamase KPC-2 by competitive assay
# [33] = Inhibition of Klebsiella pneumoniae 1534 beta-lactamase KPC-2 T237A mutant by competitive assay; method in brief: as §3
# [34] = substrate: CC(=O)OCC1=C(C(=O)O)N2C(=O)[C@@H](NC(=O)Cc3cccs3)[C@H]2SC1; assay: (§4) Activity of Klebsiella pneumoniae 1534 beta-lactamase KPC-2 by spectrophotometric analysis
# Method in brief: (§5)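 Purified KPC-2 was expressed in E. coli (DH10B or IPTG-induced Origami2 DE3 pLys), released by periplasmic lysis, and purified by preparative isoelectric focusing. It was assayed at 10 nM in 10 mM PBS pH 7.4 at room temperature, with substrate in molar excess for pseudo-first-order conditions. Hydrolysis was read on a diode-array spectrophotometer, and Vmax and Km came from nonlinear least-squares Michaelis-Menten fits.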
# [35] = substrate: C[C@@H](O)[C@H]1C(=O)N2C(C(=O)O)=C(SCCNC=N)C[C@H]12; assay: as §4; method in brief: as §5
# [36] = substrate: CCN1CCN(C(=O)N[C@@H](C(=O)N[C@@H]2C(=O)N3[C@@H]2SC(C)(C)[C@@H]3C(=O)O)c2ccccc2)C(=O)C1=O; assay: as §4; method in brief: as §5
# [37] = substrate: O=C(Cc1cccs1)N[C@@H]1C(=O)N2C(C(=O)O)=C(/C=C/c3ccc([N+](=O)[O-])cc3[N+](=O)[O-])CS[C@H]12; assay: as §4; method in brief: as §5
# [38] = substrate: CO/N=C(\C(=O)N[C@@H]1C(=O)N2C(C(=O)O)=C(COC(C)=O)CS[C@H]12)c1csc(N)n1; assay: as §4; method in brief: as §5
# [39] = substrate: CC(=O)OCC1=C(C(=O)O)N2C(=O)[C@@H](NC(=O)Cc3cccs3)[C@H]2SC1; assay: (§6) Ratio of Kcat/Km for Klebsiella pneumoniae 1534 beta-lactamase KPC-2 by spectrophotometric analysis; method in brief: as §5
# [40] = substrate: C[C@@H](O)[C@H]1C(=O)N2C(C(=O)O)=C(SCCNC=N)C[C@H]12; assay: as §6; method in brief: as §5
# [41] = substrate: CCN1CCN(C(=O)N[C@@H](C(=O)N[C@@H]2C(=O)N3[C@@H]2SC(C)(C)[C@@H]3C(=O)O)c2ccccc2)C(=O)C1=O; assay: as §6; method in brief: as §5
# [42] = substrate: O=C(Cc1cccs1)N[C@@H]1C(=O)N2C(C(=O)O)=C(/C=C/c3ccc([N+](=O)[O-])cc3[N+](=O)[O-])CS[C@H]12; assay: as §6; method in brief: as §5
# [43] = substrate: CO/N=C(\C(=O)N[C@@H]1C(=O)N2C(C(=O)O)=C(COC(C)=O)CS[C@H]12)c1csc(N)n1; assay: as §6; method in brief: as §5
molecule,measurement,setting,value
C[C@@H](O)[C@H]1C(=O)N2C(C(=O)O)=C(SCCNC=N)C[C@H]12 [IMIPENEM ANHYDROUS],MIC,Escherichia coli [1],1 µg/mL
same,Km,Klebsiella pneumoniae [2],31 µM
same,kcat,Klebsiella pneumoniae [2],6.8 s⁻¹
same,MIC,Escherichia coli [3],0.25 µg/mL
same,Km,Klebsiella pneumoniae [4],21 µM
same,kcat,Klebsiella pneumoniae [4],21 s⁻¹
same,MIC,Escherichia coli [5],0.25 µg/mL
same,MIC,Escherichia coli [6],0.5 µg/mL
same,kcat/Km,Klebsiella pneumoniae [7],1e+06 M⁻¹ s⁻¹
same,MIC,Escherichia coli [8],8 µg/mL
same,kcat/Km,Klebsiella pneumoniae [9],220000 M⁻¹ s⁻¹
same,fold change (FC),Klebsiella pneumoniae [10],2.7
same,MIC,Klebsiella pneumoniae [11],8 µg/mL
C[C@@H](O)[C@H]1C(=O)N2C(C(=O)O)=C(S[C@@H]3CN[C@H](C(=O)N(C)C)C3)[C@H](C)[C@H]12 [MEROPENEM],MIC,Escherichia coli [1],0.5 µg/mL
same,MIC,Escherichia coli [12],0.06 µg/mL
same,MIC,Escherichia coli [3],0.06 µg/mL
same,MIC,Escherichia coli [13],0.06 µg/mL
same,MIC,Escherichia coli [14],0.06 µg/mL
same,MIC,Escherichia coli [15],0.06 µg/mL
same,MIC,Escherichia coli [16],0.06 µg/mL
same,MIC,Escherichia coli [17],0.06 µg/mL
same,MIC,Escherichia coli [5],0.06 µg/mL
same,MIC,Escherichia coli [6],0.25 µg/mL
same,MIC,Escherichia coli [8],2 µg/mL
same,MIC,Escherichia coli [18],0.06 µg/mL
same,MIC,Escherichia coli [19],0.06 µg/mL
same,MIC,Escherichia coli [20],0.06 µg/mL
same,MIC,Escherichia coli [21],0.06 µg/mL
same,MIC,Escherichia coli [22],0.06 µg/mL
same,MIC,Escherichia coli [23],0.06 µg/mL
same,MIC,Escherichia coli [24],0.06 µg/mL
same,MIC,Escherichia coli [25],0.06 µg/mL
same,MIC,Escherichia coli [26],0.06 µg/mL
same,MIC,Klebsiella pneumoniae [11],4 µg/mL
same,MIC,Escherichia coli [27],0.06 µg/mL
same,MIC,Escherichia coli [28],0.06 µg/mL
same,MIC,Escherichia coli [29],0.06 µg/mL
CC1(C)[C@H](C(=O)O)N2C(=O)C[C@H]2S1(=O)=O [SULBACTAM],Ki,[30],97 µM
same,fold change (FC),Klebsiella pneumoniae [31],1.7
same,fold change (FC),Klebsiella pneumoniae [32],4.2
same,Ki,[33],703 µM
C[C@]1(Cn2ccnn2)[C@H](C(=O)O)N2C(=O)C[C@H]2S1(=O)=O [TAZOBACTAM],Ki,[30],53 µM
same,fold change (FC),Klebsiella pneumoniae [31],1.7
same,fold change (FC),Klebsiella pneumoniae [32],2.2
same,Ki,[33],174 µM
"Carbapenem-hydrolyzing beta-lactamase KPC (Klebsiella pneumoniae), Q9F663 (protein) MSLYRRLVLLSCLSWPLAGFSATALTNLVAEPFAKLEQDFGGSIGVYAMDTGSGATVSYRAEERFPLCSSFKGFLAAAVLARSQQQAGLLDTPIRYGKNALVPWSPISEKYLTTGMTVAELSAAAVQYSDNAAANLLLKELGGPAGLTAFMRSIGDTTFRLDRWELELNSAIPGDARDTSSPRAVTESLQKLTLGSALAAPQRQQFVDWLKGNTTGNHRIRAAVPADWAVGDKTGTCGVYGTANDYAVVWPTGRAPIVLAVYTRAPNKDDKHSEAVIAAAARLALEGLGVNGQ",Km,[34],14 µM
same,kcat,[34],44 s⁻¹
same,Km,[35],19 µM
same,kcat,[35],19 s⁻¹
same,Km,[36],15 µM
same,kcat,[36],51 s⁻¹
same,Km,[37],6 µM
same,kcat,[37],52 s⁻¹
same,Km,[38],207 µM
same,kcat,[38],142 s⁻¹
same,kcat/Km,[39],3.1e+06 M⁻¹ s⁻¹
same,kcat/Km,[40],1e+06 M⁻¹ s⁻¹
same,kcat/Km,[41],3.4e+06 M⁻¹ s⁻¹
same,kcat/Km,[42],8.7e+06 M⁻¹ s⁻¹
same,kcat/Km,[43],700000 M⁻¹ s⁻¹

# Reference: ChEMBL document CHEMBL1629686, “Substrate selectivity and a novel role in inhibitor discrimination by residue 237 in the KPC-2 beta-lactamase” (Antimicrob Agents Chemother, 2010)
